{"source": "ChEMBL document CHEMBL1275448", "about": "“Identification of a novel multidrug efflux pump of Mycobacterium tuberculosis” (2008)", "key": {"[1]": {"tested_on": "Mycobacterium tuberculosis", "assay": "Antimicrobial activity against wild-type Mycobacterium bovis BCG by microplate Alamar blue assay", "type": "functional", "settings": "variant bovis BCG", "procedure,_shortened": "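Whole-cell M. bovis BCG (Institut Pasteur) MABA; mutants carried IS1096::Km insertions. Growth was in Middlebrook 7H9 with 0.2% glycerol, 0.05% Tween 80 and 10% OADC. Final drug ranges: ampicillin 62.5–2,000 μg/ml, vancomycin 1.25–40 μg/ml, streptomycin 0.25–8 μg/ml, chloramphenicol 4–128 μg/ml, tetracycline 0.5–16 μg/ml. MIC was the lowest concentration cutting viability ≥90%, read by fluorescence (ex 530/em 590 nm, room temperature).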"}, "[2]": {"tested_on": "Mycobacterium tuberculosis", "assay": "Resistance factor, ratio of MIC for Mycobacterium bovis BCG ML1034 to MIC for wild-type Mycobacterium bovis BCG", "type": "functional, variant bovis BCG", "procedure,_shortened": "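Resistance factor is the MABA MIC for BCG mutant ML1034 divided by the MIC for wild-type BCG. Both MICs were taken as ≥90% viability reduction, read by fluorescence (ex 530/em 590 nm).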"}}, "data": [{"smiles": "CC1(C)S[C@@H]2[C@H](NC(=O)[C@H](N)c3ccccc3)C(=O)N2[C@H]1C(=O)O", "note": "[AMPICILLIN]", "values": [{"measurement": "MIC", "setting": "[1]", "value": 62.5, "unit": "µg/mL"}, {"measurement": "Ratio", "setting": "[2]", "value": 32}]}, {"smiles": "O=C(N[C@H](CO)[C@H](O)c1ccc([N+](=O)[O-])cc1)C(Cl)Cl", "note": "[CHLORAMPHENICOL]", "values": [{"measurement": "MIC", "setting": "[1]", "value": 8, "unit": "µg/mL"}, {"measurement": "Ratio", "setting": "[2]", "value": 64}]}, {"smiles": "CN[C@@H]1[C@H](O[C@H]2[C@H](O[C@H]3[C@H](O)[C@@H](O)[C@H](N=C(N)N)[C@@H](O)[C@@H]3N=C(N)N)O[C@@H](C)[C@]2(O)C=O)O[C@@H](CO)[C@H](O)[C@H]1O", "note": "[STREPTOMYCIN]", "values": [{"measurement": "MIC", "setting": "[1]", "value": 0.5, "unit": "µg/mL"}, {"measurement": "Ratio", "setting": "[2]", "value": 32}]}, {"smiles": "CN(C)[C@@H]1C(O)=C(C(N)=O)C(=O)[C@@]2(O)C(O)=C3C(=O)c4c(O)cccc4[C@@](C)(O)[C@H]3C[C@@H]12", "note": "[TETRACYCLINE]", "values": [{"measurement": "MIC", "setting": "[1]", "value": 2, "unit": "µg/mL"}, {"measurement": "Ratio", "setting": "[2]", "value": ">8"}]}, {"smiles": "CN[C@H](CC(C)C)C(=O)N[C@H]1C(=O)N[C@@H](CC(N)=O)C(=O)N[C@H]2C(=O)N[C@H]3C(=O)N[C@H](C(=O)N[C@H](C(=O)O)c4cc(O)cc(O)c4-c4cc3ccc4O)[C@H](O)c3ccc(c(Cl)c3)Oc3cc2cc(c3O[C@@H]2O[C@H](CO)[C@@H](O)[C@H](O)[C@H]2O[C@H]2C[C@](C)(N)[C@H](O)[C@H](C)O2)Oc2ccc(cc2Cl)[C@H]1O", "note": "[VANCOMYCIN]", "values": [{"measurement": "MIC", "setting": "[1]", "value": 5, "unit": "µg/mL"}, {"measurement": "Ratio", "setting": "[2]", "value": 4}]}]}
